# Results collected from several papers.
# Organism: Acinetobacter baumannii
# Read-out: microbial growth
SMILES,technique,strain,time,setting,MIC
CC(C)(O/N=C(\C(=O)N[C@@H]1C(=O)N2C(C(=O)[O-])=C(C[N+]3(CCNC(=O)c4ccc(O)c(O)c4Cl)CCCC3)CS[C@H]12)c1csc(N)n1)C(=O)O,,DSM30007,,,0.2 µM
CCCNc1nc(N(C)C)c2c(c1O)C(=O)C1=C(O)[C@]3(O)C(=O)C(C(N)=O)=C(O)[C@@H](N(C)C)[C@@H]3C[C@@H]1C2.Cl.Cl,broth dilution,ATCC19606,,,> 32 µg/mL
NC1CCCCc2c1[nH]c1ccc(Cl)c(Cl)c21 (stereo not drawn),broth dilution,ATCC19606,,,16 µg/mL
O=[N+]([O-])c1ccc(O)c2ncccc12,broth dilution,ATCC19606,,,8 µg/mL
NC[C@H]1O[C@H](O[C@H]2[C@H](O)[C@@H](O[C@H]3O[C@H](CO)[C@@H](O)[C@H](N)[C@H]3O)[C@H](N)C[C@@H]2N)[C@H](N)C[C@@H]1O,,,,,1 µg/mL
O=C(Cc1cc(O)c(O)c(O)c1)NCCCCCCCC[P+](c1ccccc1)(c1ccccc1)c1ccccc1.[Br-],broth dilution,ATCC19606,18 h,,> 32 µg/mL
CN(C)c1ccc(O)c2c1C[C@H]1C[C@H]3[C@H](N(C)C)C(O)=C(C(N)=O)C(=O)[C@@]3(O)C(O)=C1C2=O,broth dilution,ATCC19606,,,≤ 0.125 µg/mL
CC1(C)S[C@@H]2[C@H](NC(=O)C(C(=O)O)c3ccccc3)C(=O)N2[C@H]1C(=O)O (stereo partly drawn),broth dilution,,,clinical isolate,> 200 µM
O=C(Nc1ccc(F)c(Cl)c1)c1cc(Cl)ccc1O,broth dilution,BAA1605,,,> 64 µg/mL
O=C(Nc1ccc2c(c1)OC(F)(F)O2)Nc1ccc(Cl)c(C(F)(F)F)c1,,DSM30007,,,> 100 µM
CN(C)CCCNc1nc(Cl)c2c(c1O)C(=O)C1=C(O)[C@]3(O)C(=O)C(C(N)=O)=C(O)[C@@H](N(C)C)[C@@H]3C[C@@H]1C2.Cl,broth dilution,ATCC19606,,,> 32 µg/mL
CCCCCCC/C=C/C(=O)N1C(=O)/C(=C(/C)O)C(=O)C1CO (stereo not drawn),,ATCC19606,,,> 200 µg/mL
C/C(=C\c1ccc(O)cc1)C(=O)Nc1ccc(C(=O)N[C@@H](CC(N)=O)C(=O)Nc2ccc(C(=O)Nc3ccc(C(=O)Nc4ccc(C(=O)O)cc4)c(O)c3OC(C)C)cc2)cc1,,DSM30008,,,0.25 µg/mL
CNc1nc(Cl)c2c(c1O)C(=O)C1=C(O)[C@]3(O)C(=O)C(C(N)=O)=C(O)[C@@H](N(C)C)[C@@H]3C[C@@H]1C2.Cl.Cl.Cl,broth dilution,ATCC19606,,,0.031 µg/mL
CNC(C)C1CCC(N)C(OC2C(N)CC(N)C(OC3OCC(C)(O)C(NC)C3O)C2O)O1 (stereo not drawn),,,,,0.5 to 1 µg/mL
CCCCCCC/C=C/C(=O)N1C(=O)/C(=C(/C)O)C(=O)C1CCC(=O)O (stereo not drawn),,ATCC19606,,,> 200 µg/mL
C[C@@H](O)[C@H]1C(=O)N2C(C(=O)O)=C(S[C@@H]3CN[C@H](C(=O)N(C)C)C3)[C@H](C)[C@H]12,broth dilution,KCCM40203,16 h,,2 µM
N=C(N)c1ccc(OCc2ccccc2COc2ccc(C(=N)N)cc2)cc1,broth dilution,ATCC17978,,,> 200 µg/mL
CN(C)[C@@H]1C(O)=C(C(N)=O)C(=O)[C@@]2(O)C(O)=C3C(=O)c4c(c(F)c5ccc(CNC6CC6)cc5c4O)C[C@H]3C[C@@H]12,broth dilution,ATCC19606,,,1 µg/mL
O=C(CCCCCCCCCC[P+](c1ccccc1)(c1ccccc1)c1ccccc1)Nc1ccc(O)c(O)c1.[Br-],broth dilution,ATCC19606,18 h,,> 32 µg/mL
CN(C)CC(C)(C)CNc1nc(F)c2c(c1O)C(=O)C1=C(O)[C@]3(O)C(=O)C(C(N)=O)=C(O)[C@@H](N(C)C)[C@@H]3C[C@@H]1C2.Cl,broth dilution,ATCC19606,,,4 µg/mL
CC(C)Oc1c(NC(=O)c2ccc(NC(=O)[C@H](CC(N)=O)NC(=O)c3ccc(NC(=O)c4ccc(C#N)cn4)cc3)cc2)ccc(C(=O)Nc2ccc(C(=O)O)cc2)c1O,,DSM30008,,,0.125 µg/mL
C[C@H]1COc2c(N3CCN(C)CC3)c(F)cc3c(=O)c(C(=O)O)cn1c23,broth dilution,,,,3.3 µM
C/C(O)=C1\C(=O)C(CC(C)C)N(C(=O)C=Cc2ccccc2)C1=O (stereo not drawn),,ATCC19606,,,> 200 µg/mL
O=C(O)c1ccc(-n2cc(/C=N/Nc3ccc(F)cc3)c(-c3ccc(F)cc3)n2)cc1,,ATCCBAA1605,,,25 µg/mL
O=C(O)c1ccc(-n2cc(/C=N/Nc3ccc(F)c(Cl)c3)c(-c3ccc4ccccc4c3)n2)cc1,,ATCCBAA1605,,,25 µg/mL
O=[N+]([O-])c1ccc(O)c2ncccc12,,19606,,,1.56 µM
O=C(CCCCCCCC[P+](c1ccccc1)(c1ccccc1)c1ccccc1)Nc1cc(O)c(O)c(O)c1.[Br-],broth dilution,ATCC19606,18 h,,> 32 µg/mL
CN(C)Cc1ccc2c(N(C)C)c3c(c(O)c2c1)C(=O)C1=C(O)[C@]2(O)C(=O)C(C(N)=O)=C(O)[C@@H](N(C)C)[C@@H]2C[C@@H]1C3,broth dilution,ATCC19606,,,1 µg/mL
NCCCNC1CCCCc2c1[nH]c1ccc(Br)cc21 (stereo not drawn),broth dilution,ATCC19606,,,32 µg/mL
CC(C)CCNc1nc(Cl)c2c(c1O)C(=O)C1=C(O)[C@]3(O)C(=O)C(C(N)=O)=C(O)[C@@H](N(C)C)[C@@H]3C[C@@H]1C2.Cl.Cl.Cl,broth dilution,ATCC19606,,,4 µg/mL
CCCCCCC/C=C/C(=O)N1CC(=O)/C(=C(\C)O)C1=O,,ATCC19606,,,100 µg/mL
N=C(N)c1ccc(OCCC(CCOc2ccc(C(=N)N)cc2)c2ccccc2)cc1 (stereo not drawn),broth dilution,ATCC17978,,,> 200 µg/mL
CCn1cc(C(=O)O)c(=O)c2cc(F)c(N3CCNCC3)cc21,broth dilution,BAA747,,,16 µM
CCCCCCC/C=C/C(=O)N1C(=O)/C(=C(\O)c2ccncc2)C(=O)C1CC(C)C (stereo not drawn),,ATCC19606,,,> 200 µg/mL
CN(C)[C@@H]1C(O)=C(C(N)=O)C(=O)[C@@]2(O)C(O)=C3C(=O)c4c(cc5ccc(-c6cccnc6)cc5c4O)C[C@H]3C[C@@H]12,broth dilution,ATCC19606,,,32 µg/mL
O=C(O)c1ccc(-n2cc(/C=N/Nc3cccc(Cl)c3)c(-c3cccc(F)c3)n2)cc1,,ATCCBAA1605,,,6.25 µg/mL
O=C(N[C@H](CO)[C@H](O)c1ccc([N+](=O)[O-])cc1)C(Cl)Cl,,ATCC19606,,,250 µg/mL
N=C(N)c1ccc(OCc2cccc(COc3ccc(C(=N)N)cc3)c2)cc1,broth dilution,ATCC17978,,,> 200 µg/mL
